Activity calls are given as the source filed them.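 How the source made its calls: active means a dose-dependent rise in calcium signal, with potency and percent of maximal acetylcholine response fitted; inactive means the rest.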
target: Muscarinic acetylcholine receptor M5 (Homo sapiens) (UniProt P08912); assay: M5 positive allosteric modulation, counter-screen, dose response, counter-screen for M4 PAM project, human, CHO cells, calcium fluorescence (AID 588747); details: CHO hM5, calcium Fluo-4 fluorescence, ACh EC20 potentiation; series mostly up to 30 µM; percent ACh max response: at the top concentration
In short: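 Material: human M5-expressing CHO cells; Also added: acetylcholine at EC20, then acetylcholine at EC80; Measured by: Fluo-4 calcium fluorescence; Controls: 1 mM acetylcholine as maximal response; Times: compound pre-incubation 144 s, EC80 ACh 86 s after EC20, 37 °C; Doses: concentration series, log M −9.29 to −4.52, 0.3% DMSO.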

Sequence of Muscarinic acetylcholine receptor M5 (Homo sapiens) (P08912 whole entry, looked up): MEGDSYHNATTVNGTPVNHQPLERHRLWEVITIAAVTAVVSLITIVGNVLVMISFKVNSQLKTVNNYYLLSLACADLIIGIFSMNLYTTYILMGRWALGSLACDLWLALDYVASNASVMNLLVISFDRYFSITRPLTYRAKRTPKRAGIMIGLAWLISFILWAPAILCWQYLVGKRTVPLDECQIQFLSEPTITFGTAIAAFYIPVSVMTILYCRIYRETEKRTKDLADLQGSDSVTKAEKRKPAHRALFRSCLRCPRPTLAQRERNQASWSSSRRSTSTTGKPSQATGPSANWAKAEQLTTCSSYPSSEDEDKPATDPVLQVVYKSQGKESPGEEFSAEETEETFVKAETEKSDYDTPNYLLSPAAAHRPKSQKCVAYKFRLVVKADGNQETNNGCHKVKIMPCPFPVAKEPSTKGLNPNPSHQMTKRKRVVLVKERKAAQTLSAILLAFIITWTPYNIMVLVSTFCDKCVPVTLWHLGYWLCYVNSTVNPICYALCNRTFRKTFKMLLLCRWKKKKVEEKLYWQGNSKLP

Compound | percent ACh max response
Cc1nc2sc(C(=O)NCc3ccncn3)c(N)c2c(C)c1Cl | 15.2 (inactive)
Cc1nc2sc(C(=O)NCCc3ccncc3)c(N)c2c(C)c1Cl | 19.3 (inactive)
Cc1nc2sc(C(=O)NCc3cccc(F)c3F)c(N)c2c(C)c1Cl | 16.2 (inactive)
Cc1nc2sc(C(=O)NC3CC3)c(N)c2c(C)c1Cl | 17.9 (inactive)
Cc1nc2sc(C(=O)NCc3nccs3)c(N)c2c(C)c1Cl | 18.3 (inactive)
